Results on 14 compounds are retold here after PubChem BioAssay.

The nature of assay [1]: inhibitors of TNFa-induced NFkB p65 translocation, primary screen, imaging, HUVEC, MLSMR starter and 10KST1 sets (AID 438;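 active = inhibition above 20% together with a positive visual image hit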;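 also: compound added about 3h40 before a 20 min TNFalpha stimulation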;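 as to inhibition: signal is the nuclear over cytoplasmic p65 intensity ratio per well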). Conditions: HUVEC TNFa-induced p65 nuclear translocation; cell count: measured here: nuclei count (cytotoxicity indicator), at 2.08 µM; inhibition: at 2 µM, stronger effect = higher value, 0% TNFa-plus-vehicle, 100% no-TNFa wells.
Assay [2] can be described thus: inhibitors of E-selectin induction by TNFa, primary screen, imaging, HUVEC, immunofluorescence, MLSMR starter and 10KST1 sets (AID 487;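 active = visually confirmed hit in the image check and inhibition above 20%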;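 as to inhibition: signal is fraction of cell area covered by stained E-selectin grains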;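 as to nuclei count: 100% = median nuclei count of all wells on the same plate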). Conditions: HUVEC TNFalpha-induced E-selectin immunofluorescence imaging, at 2 µM; inhibition: stronger effect = higher value; nuclei count: measured here: cell number, toxicity.
Assay [3] can be described thus: DUSP6 inhibitors restoring Erk phosphorylation by chemical complementation, primary imaging in DUSP6-transfected HeLa (AID 609;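 active = compounds giving at least 50% inhibition in the cell-based MKP-3 phosphatase rescue imaging test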;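 as to inhibition: phospho-Erk level distribution per well compared with pooled transfected vehicle control wells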). Conditions: HeLa MKP-3 transfected, phospho-Erk imaging KS statistic, at 10 µM, cells stimulated with TPA for 15 min.
Assay [4] concerns the target Dual specificity protein phosphatase 6 (Homo sapiens) (UniProt Q16828). Described as above. Conditions: HeLa MKP-3 transfected, phospho-Erk imaging KS statistic; at 10 µM; stronger effect = higher value; cells stimulated with TPA for 15 min.
Assay [5] deals with Voltage-gated potassium channel subunit beta-2 (Rattus norvegicus) (UniProt P62483). Put plainly: KvBeta enzyme negative modulators, primary screen, biochemical, NADPH fluorescence (AID 622;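 active = fluorescence slope higher than the sample average by over 3 SD, cut at about -0.22 in these data, passing the limit was not always enough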;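 also: slope of raw intensity against log time taken from 70 to 1610 s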). Conditions: recombinant KvBeta, 4-cyanobenzaldehyde reduction, at 10 µM, stronger effect = higher value.
Assay [6] has the same target. Briefly: KvBeta positive modulators, primary screen, biochemical, NADPH fluorescence (AID 623;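 active = NADPH fluorescence slope more negative than the mean of all samples by about 3 SD, 99.7% confidence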;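 also: fluorescence intensity change per second fitted from 20 to 320 s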). Conditions: Recombinant KvBeta, NADPH fluorescence decrease slope, 10 min; at 10 µM; stronger effect = lower value.
Assay [7] has as its target Alpha-2C adrenergic receptor (Homo sapiens) (UniProt P18825). Put plainly: modulators of alpha2C/GIRK thallium flux, primary screen, cell-based, HEK293 alpha2C/GIRK1/2 (AID 624;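 active = fluorescence slope after compound addition differing from the mean of all screened samples at 99.7% confidence, in either direction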;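 also: slope of fluorescence ratio to pre-addition baseline per second over 15 to 24 s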). Conditions: thallium flux BTC fluorescence, at 10 µM, actives lie on both sides.
Assay [8] can be described thus: inhibitors of larval lipid processing in zebrafish, primary screen, whole organism, PED6 fluorescence, gall bladder and intestine (AID 686;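 active = a full or partial loss of lipid-probe fluorescence in the fish gall bladder, intestine or both, judged by eye; inactive = no fluorescence loss, or compound toxic to the fish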;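 also: larvae 5 to 7 days old with five fish per well; signal comes from phospholipase A2 cleavage of quenched PED6 carried via bile; overnight exposure to compound and PED6 before scoring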). Conditions: Zebrafish larvae PED6 lipid processing, fluorescence scoring; screened at 20 µM (by protocol). In short, it runs like this:
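Doses: 20 µM single dose. Test system: live zebrafish larvae aged 5-7 days, whole organism. Quantity: five larvae per well. Measured by: By-eye fluorescence microscopy. Reagent: ingested quenched lipid PED6 at 100 nM. Read-out: visual per-well fluorescence inhibition score. Times: overnight exposure of larvae to compound plus PED6.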

Assay [9] in a line: inhibitors of Chlamydomonas gravitaxis, primary screen, whole organism, Chlamydomonas reinhardtii, WT vs cilia-less mutant, absorbance, 96-well (AID 463189).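 Also: 0% = wild type cc124 cells in DMSO and 100% = ciliumless bld1 mutant cells.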 The settings on record: OD600 absorbance, 2 days, at 10 µM, stronger effect = higher value.
[10] abbreviates: measured here: cell density z-score.
[11] abbreviates: measured here: nuclear c-Myc green intensity z-score.
Setting [12] is: measured here: nuclear pErk red intensity z-score, stronger effect = higher value.

One may read the inhibition as the change of the read-out against control, counted positive when it falls.

Calls of active or inactive are those of the source.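 The calls were made as follows, unless noted: active = inhibition at or above 50% relative to wild type and mutant plate controls; inactive = inhibition below 50%.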

Chain of Alpha-2C adrenergic receptor (Homo sapiens) (P18825 whole entry, looked up): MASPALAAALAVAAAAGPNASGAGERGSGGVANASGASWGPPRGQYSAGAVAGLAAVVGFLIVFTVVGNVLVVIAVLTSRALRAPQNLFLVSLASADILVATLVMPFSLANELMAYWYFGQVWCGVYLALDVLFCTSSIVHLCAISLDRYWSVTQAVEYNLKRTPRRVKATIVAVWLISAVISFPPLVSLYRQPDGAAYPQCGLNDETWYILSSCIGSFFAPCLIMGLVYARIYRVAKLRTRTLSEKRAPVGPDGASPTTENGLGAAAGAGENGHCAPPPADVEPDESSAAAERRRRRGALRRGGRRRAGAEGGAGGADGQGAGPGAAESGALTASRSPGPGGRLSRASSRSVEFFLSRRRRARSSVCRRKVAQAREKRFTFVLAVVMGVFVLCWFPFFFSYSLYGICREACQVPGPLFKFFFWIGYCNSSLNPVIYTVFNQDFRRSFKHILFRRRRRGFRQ
Chain of Voltage-gated potassium channel subunit beta-2 (Rattus norvegicus) (P62483 whole entry, looked up): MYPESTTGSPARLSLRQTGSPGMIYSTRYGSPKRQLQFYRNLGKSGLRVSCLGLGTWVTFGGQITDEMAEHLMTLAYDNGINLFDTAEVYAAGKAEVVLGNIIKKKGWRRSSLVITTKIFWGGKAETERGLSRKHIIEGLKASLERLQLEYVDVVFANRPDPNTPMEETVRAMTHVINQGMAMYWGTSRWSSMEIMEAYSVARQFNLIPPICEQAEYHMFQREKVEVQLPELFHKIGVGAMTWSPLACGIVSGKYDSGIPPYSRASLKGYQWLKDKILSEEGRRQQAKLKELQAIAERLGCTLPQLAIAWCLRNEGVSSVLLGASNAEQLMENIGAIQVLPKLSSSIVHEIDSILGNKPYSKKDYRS
Chain of Dual specificity protein phosphatase 6 (Homo sapiens) (Q16828 whole entry, looked up): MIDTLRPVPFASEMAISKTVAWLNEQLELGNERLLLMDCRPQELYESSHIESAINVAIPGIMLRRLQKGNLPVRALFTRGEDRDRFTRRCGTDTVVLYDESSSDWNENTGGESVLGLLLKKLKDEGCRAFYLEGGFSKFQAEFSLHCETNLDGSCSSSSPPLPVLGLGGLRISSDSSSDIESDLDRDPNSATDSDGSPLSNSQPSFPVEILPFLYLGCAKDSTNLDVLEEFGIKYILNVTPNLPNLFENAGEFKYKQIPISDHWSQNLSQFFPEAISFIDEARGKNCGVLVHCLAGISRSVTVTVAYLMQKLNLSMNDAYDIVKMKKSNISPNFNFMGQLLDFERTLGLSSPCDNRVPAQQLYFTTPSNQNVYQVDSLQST

In the case of `COc1ccc(OC)c(C2C(C(=O)c3ccco3)=C(O)C(=O)N2CCCN2CCOCC2)c1` (configuration not stated), the cell count in assay [1] was 546. Besides, the inhibition in assay [1] is -4.5% (inactive); in [2], -85% (inactive); in assay [4], -0.674% (inactive); in assay [9] it was 2.93% (inactive). The compound also gave a nuclei count in assay [2] of 159%. Moreover, the z-score is -1.04 in [3] (setting [10]), 0.589 in assay [3] (setting [11]) and -0.634 in [3] (setting [12]). Also, the fluorescence slope in assay [5] was -0.495 (inactive). Also, in assay [6], the NADPH fluorescence slope is -3.6e-05 (inactive). Besides, in assay [7], the slope was 0.0072 (inactive). For the same compound, the result in assay [8] was inactive.

For `Fc1ccccc1/C=N/n1cnnc1`, the cell count in assay [1] came out at 540. The inhibition in [1] was -6.3% (inactive); in assay [2], -60.4% (inactive); in [4], 4.25% (inactive); in [9] it was 5.22% (inactive). The nuclei count in [2] is 172%. In addition, the z-score was 0.728 in assay [3] (setting [10]), -0.356 in assay [3] (setting [11]) and 0.425 in [3] (setting [12]). In assay [5], the fluorescence slope was -0.297 (inactive). In addition, the NADPH fluorescence slope in assay [6] is -6.2e-06 (inactive). Besides, the slope in [7] was 0.00552 (inactive). Moreover, the result in assay [8] was inactive.

As to `COc1ccc(N2CCN(C3CC(=O)NC3=O)CC2)cc1` (configuration not stated), the cell count in assay [1] is 540. Besides, the inhibition was -26.9% (inactive) in [1], -161% (inactive) in assay [2], 9.82% (inactive) in [4] and 5.23% (inactive) in assay [9]. In assay [2], this compound yielded a nuclei count of 176%. Besides, the z-score in [3] (setting [10]) is 0.114; in [3] (setting [11]), -0.641; in assay [3] (setting [12]), -1.94. Further, in [5], the fluorescence slope is -0.548 (inactive). For the same compound, in assay [6], the NADPH fluorescence slope is -4.7e-05 (inactive). In addition, in assay [7], the slope was 0.00484 (inactive). Also, the result in assay [8] was inactive.

For the compound `Cc1cccc(C)c1OCC(O)CNS(=O)(=O)c1ccccc1C(=O)N1CCCCC1` (configuration not stated), the cell count in assay [1] was found to be 512. Besides, the inhibition in [1] was 5.4% (inactive); in assay [2] it was -148% (inactive); in assay [4], -3.95% (inactive); in assay [9], -6.87% (inactive). In [2], the nuclei count was 171%. Also, the values for the z-score in assay [3] (setting [10]), in assay [3] (setting [11]) and in assay [3] (setting [12]) were -0.797, 2.33 and 0.877, respectively. Moreover, the fluorescence slope in assay [5] was -0.36 (inactive). In assay [6], the NADPH fluorescence slope was -7e-05 (inactive). The slope in assay [7] is 0.00455 (inactive). The compound was called inactive in assay [8].

With `CCC1(C)Cc2c(C#N)c(N)sc(=S)c2CO1` (configuration not stated), in assay [1], the cell count amounted to 505. Besides, the inhibition in assay [1] was -3.2% (inactive); in assay [2], -128% (inactive); in [4] it was -14% (inactive); in assay [9], 28.8% (inactive). The compound also yielded a nuclei count in assay [2] of 140%. In addition, the z-score is 0.126 in assay [3] (setting [10]), 0.287 in assay [3] (setting [11]) and -0.524 in assay [3] (setting [12]). The fluorescence slope in assay [5] was -0.501 (inactive). Moreover, the NADPH fluorescence slope in [6] is -2.4e-05 (inactive). In [7], the slope was 0.00206 (inactive). The compound was classed as inactive in [8].

For `Cc1cc(OCCN2CCCCC2)nc2ccccc12`, in assay [1], the cell count was determined as 482. In addition, the inhibition in [1] is 6.3% (inactive); in [2], -39.5% (inactive); in assay [4], 26.3% (inactive); in [9], 39.2% (inactive). Further, the nuclei count in assay [2] was 95%. Further, the figures for the z-score in assay [3] (setting [10]), in assay [3] (setting [11]) and in assay [3] (setting [12]) were 1.18, -0.61 and -0.992, respectively. The fluorescence slope in assay [5] was -0.332 (inactive). Besides, the NADPH fluorescence slope in [6] was 1.4e-05 (inactive). Further, in assay [7], the slope was 0.0054 (inactive). The result in assay [8] was inactive.

On to `COc1ccc(N2C(=O)CN=C2Nc2nc(C)cc(C)n2)cc1`, for which, in [1], the cell count was 570. Moreover, the inhibition in [1] is -16.6% (inactive); in assay [2] it was -179% (inactive); in [4], 1.98% (inactive); in [9] it was 0.296% (inactive). For the same compound, the nuclei count in assay [2] was found to be 144%. Moreover, the values for the z-score in assay [3] (setting [10]), in assay [3] (setting [11]) and in [3] (setting [12]) were 1.15, -0.727 and 0.0405, respectively. Moreover, the fluorescence slope in [5] was -0.509 (inactive). Moreover, in [6], the NADPH fluorescence slope was -6.2e-05 (inactive). Besides, in [7], the slope is 0.00444 (inactive). The outcome in assay [8] was inactive.

Turning to `COc1ccccc1N(O)C1CC(=O)N(c2ccc(Br)cc2)C1=O` (configuration not stated), the cell count in assay [1] amounted to 351. Besides, the inhibition is 4% (inactive) in [1], 46% (inactive) in [2], -2.59% (inactive) in assay [4] and 37.8% (inactive) in assay [9]. The compound also gave a nuclei count in assay [2] of 74.7%. Further, the z-score was -0.0216 in assay [3] (setting [10]), 1.1 in assay [3] (setting [11]) and 0.319 in [3] (setting [12]). Also, the fluorescence slope in assay [5] was -0.415 (inactive). For the same compound, in assay [6], the NADPH fluorescence slope is -4.4e-05 (inactive). The slope in assay [7] is 0.00547 (inactive). In addition, the compound was classed as inactive in assay [8].

On to `c1cc(-c2nnc3sc(C4CCCCC4)nn23)ccn1`, for which the cell count in [1] was 660. For the same compound, the inhibition in [1] was -3% (inactive); in [2], -26.6% (inactive); in assay [4] it was -7.86% (inactive); in [9] it was 70.8% (active). In assay [2], this compound yielded a nuclei count of 150%. Further, the values for the z-score in assay [3] (setting [10]), in assay [3] (setting [11]) and in assay [3] (setting [12]) were 0.217, -0.0752 and 0.0462, respectively. Moreover, in assay [5], the fluorescence slope is -0.419 (inactive). The NADPH fluorescence slope in assay [6] was -0.00016 (inactive). Besides, the slope in assay [7] is 0.00483 (inactive). Besides, in assay [8], the compound was classed as inactive.

Consider `CC(C)OC(=O)C(C#N)c1nc2ccccc2nc1N1CCCC1` (configuration not stated), for which the cell count in [1] was found to be 485. The inhibition in [1] is -22.5% (inactive); in assay [2], -48.2% (inactive); in [4], 22.7% (inactive); in [9] it was 5.71% (inactive). The compound also yielded a nuclei count in assay [2] of 129%. Also, the z-score in assay [3] (setting [10]) is 2.22; in assay [3] (setting [11]) it was -1.34; in assay [3] (setting [12]) it was -1.3. The fluorescence slope in assay [5] was -0.543 (inactive). In addition, the NADPH fluorescence slope in assay [6] is -1.4e-05 (inactive). Moreover, the slope in [7] was 0.00397 (inactive). For the same compound, the result in assay [8] was inactive.

As to `O=C1OC(Nc2ccc(Br)cc2F)c2ccccc21` (configuration not stated), the cell count in [1] was determined as 426. The inhibition in assay [1] was -1.6% (inactive); in assay [2], -16.9% (inactive); in assay [4] it was -2.91% (inactive); in assay [9], -4.19% (inactive). This compound also registered a nuclei count in assay [2] of 149%. For the same compound, the z-score in [3] (setting [10]) is 0.057; in [3] (setting [11]), -0.568; in assay [3] (setting [12]) it was 0.211. The fluorescence slope in assay [5] was -0.383 (inactive). Moreover, the NADPH fluorescence slope in assay [6] was -4.6e-05 (inactive). The slope in [7] was 0.00575 (inactive). Besides, the call in assay [8] was inactive.

For `CCCCNC(=O)c1c(N)n(/N=C/c2cccnc2)c2nc3ccccc3nc12`, in assay [1], the cell count is 474. Besides, the inhibition in [1] was 4.9% (inactive); in [2], -130% (inactive); in assay [4] it was 24.5% (inactive); in assay [9], 29% (inactive). In addition, the nuclei count in assay [2] was determined as 139%. Besides, the z-score is 1.68 in assay [3] (setting [10]), -0.352 in [3] (setting [11]) and 0.256 in assay [3] (setting [12]). Further, the fluorescence slope in assay [5] is -0.456 (inactive). In assay [6], the NADPH fluorescence slope was 5.4e-07 (inactive). Besides, in assay [7], the slope is 0.0052 (inactive). In assay [8], the compound was called inactive.

Regarding `O=C(Nc1cccnc1)c1cccnc1`, in [1], the cell count came out at 639. The inhibition in assay [1] was 0.9% (inactive); in assay [2], -26.7% (inactive); in assay [4], 0.671% (inactive); in assay [9], 3.69% (inactive). In [2], the nuclei count came to 158%. The z-score in assay [3] (setting [10]) is -0.532; in assay [3] (setting [11]), 0.364; in assay [3] (setting [12]), -0.22. In [5], the fluorescence slope is -0.534 (inactive). Moreover, the NADPH fluorescence slope in assay [6] is -3.1e-05 (inactive). Also, the slope in [7] was 0.00505 (inactive). Besides, the result in assay [8] was inactive.

`Cc1ccnc(N2CCN(c3cc(C)c(C#N)c4nc5ccccc5n34)CC2)c1`: the cell count in [1] amounted to 572. Moreover, the inhibition was 7.2% (inactive) in [1], -151% (inactive) in [2], 13.9% (inactive) in assay [4] and -4.75% (inactive) in [9]. The nuclei count in [2] is 125%. Also, the values for the z-score in assay [3] (setting [10]), in assay [3] (setting [11]) and in assay [3] (setting [12]) were 0.222, 0.0486 and -0.157, respectively. Also, the fluorescence slope in assay [5] is -0.408 (inactive). The NADPH fluorescence slope in [6] is -8.8e-06 (inactive). Further, the slope in assay [7] is 0.00554 (inactive). The call in assay [8] was inactive.
